In paper PMC6307981 (Journal of Pharmaceutical Sciences, 2019):

Columns and labels:
[1] = Equilibrium solubility of the crystalline compounds; type: physicochemical; conditions: 37°C, >24 h, mean ± s.d., n = 3, LLOQ 1 μg/mL
Procedure, shortened: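 Excess crystalline solid (2-3 mg per 1 mL) in water held at 37°C for >24 h. Supernatant cleared by centrifugation at 30,279 × g for ≥20 min, then quantified by HPLC-UV: isocratic C18 column at 50°C, acetonitrile/water 80:20 or 70:30 depending on compound, 1 mL/min, detection at 280 nm, calibration against acetonitrile standards.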

[2] = Metabolic stability in human liver microsomes; type: in vitro ADME
Procedure, shortened: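 Incubated with 0.5 mg/mL human liver microsomes at 1 μM compound in 100 mM KPO4, pH 7.4, started with 1 mM NADPH. Aliquots at 0, 5, 10, 20, 40 and 60 min quenched in cold acetonitrile. Parent remaining measured by LC-MS/MS.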

[3] = type: in vivo, rats (male; Sprague-Dawley); conditions: rat
Procedure, shortened: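 Male Sprague-Dawley rats, lightly isoflurane-anaesthetised, got 250 μL dosing solution intratracheally by catheter to the tracheal bifurcation at 0.067, 0.12 or 0.28 mg/kg. Plasma, lung and, in one study, BAL sampled to 24 or 48 h and assayed by LC-MS. Four-compartment model with central lung fixed at 2 g and BAL plus lung summed. M3 used for <LLOQ data; VPC; apparent parameters scaled to 0.3 kg.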

[4] = from human liver microsomes data
[5] = intratracheal, apparent parameter of final model, scaled to 0.3 kg
[6] = intratracheal, final model, scaled to 0.3 kg

Solubility in water [1]: <LLOQ | CLH (hepatic clearance) [2, 4]: 747.9 mL/min | EH (hepatic extraction ratio) [2, 4]: 0.50 | CLint (intrinsic clearance) ([2]; human liver microsomes, 1 μM compound): 1491.7 mL/min | half-life at 1 μM ([2]; human, liver microsomes, pH 7.4): 54.4 min | Time of distribution equilibrium (lung, BAL, plasma) ([3]; intratracheal 0.067 mg/kg): 2 h | CLC, clearance central [3, 5]: 0.0745 L/h | CLLP, clearance lung to plasma [3, 5]: 0.0175 L/h | VC, volume of distribution central [3, 5]: 0.0855 L | FBAL, fraction in BAL ([3]; intratracheal, final model (Table 5)): 0.980% | QL, intercompartmental clearance lung [3, 6]: 0.00596 L/h | VLP, volume of distribution deep lung [3, 6]: 0.0582 L
Compound: CCCCCCCCCc1nc2cc(Cl)ccc2c(=O)n1N [SEN001, 3-amino-7-chloro-2-nonylquinazolin-4(3H)-one]
